In data set [1] the test system is Mus musculus. The experiment in a line: Antidepressant activity against Swiss-Webster mouse assessed as reduction in duration of immobility at 10 mg/kg, ip after 1 hr by tail suspension behavioral despair test relative to control. The class given is functional. Details: scale not given: the % may be the effect or the level left. The following applies: route intraperitoneal. An outline of the steps:
(§1)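 Mice dosed ip at 10 mg/kg in 0.5% w/v CMC in water (0.5 mL per 100 g body weight); controls got CMC alone; imipramine 10 mg/kg as reference. One hour later mice were hung by the tail from a shelf edge 80 cm above the floor, taped about 1 cm from the tail tip. Immobility (passive, completely motionless hanging) timed over 6 min; mean ± S.E.M., % deviation from control.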

Data set [2] can be described thus: Stability in phosphate buffer at pH 7.4 after 4 days by HPLC. In kind it is physicochemical. The essentials: (§2)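 Dihydropyridine carrier at 2 × 10^-1 mmol in 0.2 M phosphate buffer (pH 7.4 or 5.8) at room temperature (32 °C), followed for 4 days by HPLC for the parent and its oxidation or degradation products. Pseudo-first-order disappearance constant from linear regression of ln peak area against time; t1/2 calculated; n = 4.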

In a further data set the test system is Brain. The experiment in a line: Drug level in Sprague-Dawley rat brain at 20 mg/kg, iv. The following applies: in vivo. In kind it is ADME, organism-based. The arrangement: dose 20 mg/kg, route intravenous. The essentials: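 Male Sprague-Dawley rats received a freshly prepared DMF solution (25 mg/mL) via the external jugular vein at 20 mg/kg. Animals sacrificed at 10, 20 and 45 min. Whole brain homogenized in water plus 5% DMF in acetonitrile, then centrifuged; blood precipitated in acetonitrile. Supernatants filtered and the quaternary acid quantified by HPLC against recovery spikes of quaternary salt into blank rat brain and blood.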

Data set [3] is described as follows: Stability in mouse plasma assessed as rate of oxidation by HPLC. The class given is ADME, cell-free. An outline of the steps: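 Heparinized mouse blood spun 4000 rpm for 20 min; plasma diluted to 80% with phosphate buffer (0.11 mol, pH 7.4) and prewarmed at 37 °C. Methanolic dihydro compound added; kept at 37 °C. Aliquots at 1, 2, 4, 8, 16, 32 and 64 min quenched in ice-cold methanol, frozen at −80 °C, centrifuged, filtered and run on HPLC. K_disapp and t1/2 from linear regression of ln peak area vs time; n = 4.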

A short description of data set [4]: Chemical stability in 30% hydrogen peroxide assessed as rate of oxidation by UV spectroscopy. In kind it is physicochemical.
A short description of data set [5]: Stability in phosphate buffer at pH 5.8 after 4 days by HPLC. The class given is physicochemical. An outline of the steps:
as §2

Data set [6] in a line: Stability in Swiss-Webster mouse brain homogenate assessed as rate of oxidation by HPLC. The class given is ADME, tissue-based. An outline of the steps: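 Brains from ten adult male Swiss-Webster mice were washed in ice-cold saline and homogenized in ice-cold isotonic phosphate buffer (0.2 mol, pH 7.4) to give 20% homogenate, then prewarmed 5 min at 37 °C. Methanolic dihydro compound added; held at 37 °C. Samples taken at 1–64 min into ice-cold methanol, frozen at −80 °C, then analysed by HPLC. Pseudo-first-order K and t1/2 from ln peak area vs time; n = 4.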

Data set [7] is described as follows: Chemical stability in ferricyanide solution assessed as rate of oxidation by UV spectroscopy. The class given is physicochemical.
Data set [8] relates to Mus musculus. The experiment in a line: Antidepressant activity against Swiss-Webster mouse at 10 mg/kg, ip after 1 hr by tail suspension behavioral despair test relative to imipramine. The following applies: route intraperitoneal. In kind it is functional. An outline of the steps:
as §1

Structures are written as SMILES.

This note sets out measurements from ChEMBL document CHEMBL1136857, “1-Malonyl-1,4-dihydropyridine as a novel carrier for specific delivery of drugs to the brain” (Bioorg Med Chem, 2009).

In the case of `CN(C)c1ccc(/C=N/NC(=O)C2C=CN(C(C(=O)O)C(=O)O)C=C2)cc1`, the Activity with Mus musculus [1] amounted to 54.95%. For the same compound, the half-life in data set [2] worked out at 248 min; in data set [3], 18.9 min; in data set [4], 3.15 min; in data set [5], 169 min; in data set [6], 9.58 min; in data set [7], 1.14 min. Besides, the Drug uptake with Brain was 29.17 µg/g.

In the case of `CCOC(=O)C(C(=O)O)[n+]1ccc(C(=O)N/N=C/c2ccccc2O)cc1.[Br-]` (stereo not given), the figures for the Activity in the data set on Mus musculus [1] and in the data set on Mus musculus [8] were 30.34% and 78.8%, respectively.

Turning to `CN(C)c1ccc(/C=N/NC(=O)c2cc[n+](C(C(=O)O)C(=O)O)cc2)cc1.[Br-]`, the Activity in the data set with Mus musculus [1] is listed as 50.75%.

For the compound `CN(C)CCCN1c2ccccc2CCc2ccccc21` [IMIPRAMINE], the Activity in the data set with Mus musculus [1] turned out to be 45.14%.

In the case of `CCOC(=O)C(C(=O)O)N1C=CCC(C(=O)N/N=C/c2ccc(OC)cc2)=C1` (stereo not given), the half-life in data set [2] stood at 260 min; in data set [3] it was 21.8 min; in data set [4] it was 3.35 min; in data set [5], 196 min; in data set [6], 10.1 min; in [7] it was 2.1 min.

On to `CCOC(=O)C(C(=O)O)N1C=CC(C(=O)N/N=C/c2ccccc2O)C=C1` (stereo not given), for which the Activity in the data set on Mus musculus [1] turned out to be 36.7%; with Mus musculus [8] it was 92.8%. In addition, the figures for the half-life in data set [4] and in data set [7] were 4.08 min and 2.48 min, respectively.

On to `CCOC(=O)C(C(=O)O)N1C=CC(C(=O)N/N=C/c2ccccc2Cl)C=C1` (stereo not given), for which the figures for the Activity in the data set on Mus musculus [1] and in the data set with Mus musculus [8] were 40.9% and 86.7%, respectively. The half-life in [2] is 402 min; in [3], 23.3 min; in [4], 5.3 min; in data set [5] it was 252 min; in data set [6], 10.7 min; in data set [7] it was 3.01 min. Moreover, in the data set with Brain, the Drug uptake was 23.23 µg/g.

Regarding `CN1C=CC(C(=O)N/N=C/c2ccccc2Cl)C=C1`, the half-life in [4] was found to be 6.3 min; in data set [7], 3.3 min.

Regarding `CCOC(=O)C(C(=O)O)N1C=CCC(C(=O)N/N=C/c2ccccc2O)=C1` (stereo not given), the Activity with Mus musculus [1] turned out to be 64.55%. Moreover, the results for the half-life in data set [4] and in data set [7] were 3.85 min and 2.17 min, respectively.

Regarding `CCOC(=O)C(C(=O)O)[n+]1cccc(C(=O)N/N=C/c2ccccc2O)c1.[Br-]` (stereo not given), the Activity in the data set with Mus musculus [1] amounted to 39.15%; in the data set on Mus musculus [8] it was 90.2%.

As for `CCOC(=O)C(C(=O)O)[n+]1ccc(C(=O)N/N=C/c2ccccc2Cl)cc1.[Br-]` (stereo not given), the Activity in the data set with Mus musculus [1] is given as 31.42%; with Mus musculus [8], 79.6%.

In general, half-life refers to the time needed for the level to fall by half in the phase considered.
